Only some compounds are listed: those with a hit (about 5.9% of all), similar ones and a draw of the others.
IDH1 R132H inh: inhibitors of human IDH1 R132H. inhibition, % at 10 µM. O75874. AID 624101. IDH1 R132H reductase, diaphorase/resazurin fluorescence, 60 min. 70,000 compounds, 0.18% hits; in the data active = inhibition above about 34%; inconclusive = no clear call, values can overlap the other calls; inactive = below about 11%;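 also: 0% = DMSO and 100% = no enzyme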
Target sequence (O75874 whole entry R132H): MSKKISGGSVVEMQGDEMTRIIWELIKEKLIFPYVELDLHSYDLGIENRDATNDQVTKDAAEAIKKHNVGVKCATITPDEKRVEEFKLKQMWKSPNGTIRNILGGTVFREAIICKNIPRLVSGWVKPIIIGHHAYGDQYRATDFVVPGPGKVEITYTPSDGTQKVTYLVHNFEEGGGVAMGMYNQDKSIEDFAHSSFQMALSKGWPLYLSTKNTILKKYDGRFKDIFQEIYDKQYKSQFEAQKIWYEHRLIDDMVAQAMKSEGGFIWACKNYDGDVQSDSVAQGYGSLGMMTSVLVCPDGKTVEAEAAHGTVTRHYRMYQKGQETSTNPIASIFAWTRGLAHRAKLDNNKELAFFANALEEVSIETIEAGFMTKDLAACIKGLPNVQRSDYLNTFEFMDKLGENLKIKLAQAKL
Pf Dd2 growth: blocks growth of Plasmodium falciparum Dd2 parasites. 94,000 compounds, 2.3% hits. P. falciparum Dd2 growth, SYBR Green, 72 h; stronger effect = lower value. activity change, % at 10 µM; in the data active = activity change below about -80%; inconclusive = no clear call, values can overlap the other calls
GASC1 inh: inhibitors of human demethylase GASC-1 KDM4C; Q9H3R0; GST-KDM4C 2-372, H3K9me3 peptide, LANCE TR-FRET; inhibition, % at 12.5 µM; 96,000 compounds, 0.15% hits; AID 720574;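 active = mean replicate inhibition above about 25%, with at least 55% of replicates also reaching it, limit read from the data, passing the limit was not always enough; inconclusive = only one of those two conditions met; inactive = neither condition met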
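Material: N-terminal GST-fused human GASC-1 (KDM4C) fragment, residues 2-372. Input: 10 nM enzyme. Incubation: enzyme reaction 30 min, then detection 60 min, both room temperature. Doses: one test concentration per compound. Read-out basis: inhibition from TR-FRET ratio decrease. Detection: LANCE TR-FRET, excitation 340 nm, emissions 618 and 671 nm.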
T cruzi growth-1: inhibitors of T. cruzi proliferation; T. cruzi beta-gal in NIH3T3, GalScreen luminescence, 90 h; inhibition, % at 8.34 µM; 77,000 compounds, 5.9% hits;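 active = mean inhibition above about 93%, with at least 55% of replicates each passing it, limit read from the data, passing the limit was not always enough; inconclusive = only one of those two conditions holds; inactive = neither condition holds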
T cruzi growth-2: blocks T. cruzi growth in NIH3T3 host cells; shares compounds with T cruzi growth-1; 5,600 compounds, 72% hits; inhibition, % at 8.35 µM; T. cruzi beta-gal in NIH3T3, GalScreen luminescence, 90 h;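 active = mean replicate inhibition above about 95% and at least 55% of replicates individually reaching it, limit read from the data; inconclusive = only one of the two criteria is met; inactive = neither criterion is met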
T cruzi growth-3: Trypanosoma cruzi proliferation inhibition. shares compounds with T cruzi growth-1. T. cruzi beta-gal in NIH3T3, GalScreen luminescence, 90 h. inhibition, % at 2.09 µM. 5,600 compounds, 21% hits. AID 651740;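 active = mean inhibition above about 95%, with at least 55% of replicates also reaching it, limit read from the data; inconclusive = meets just one of the two conditions; inactive = meets neither condition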;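 also: plate controls were neutral control median for no effect and positive control median for full effect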
3T3 cytotox: NIH/3T3 (mouse) viability loss. shares compounds with T cruzi growth-1. NIH/3T3 viability, CellTiter-Glo ATP luminescence, 90 h. cytotoxicity (signal decrease), % at 8.35 µM. 5,600 compounds, 14% hits. AID 651742;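 active = mean signal decrease across replicates above about 35% based on untreated-well scatter, with enough replicates individually passing, limit read from the data; inconclusive = no rule stated though some were filed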;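 also: 0% = median of neutral control wells and 100% = median of positive control wells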
NIH3T3 tox 2: cytotoxicity in mouse NIH/3T3 fibroblasts | shares compounds with T cruzi growth-1 | AID 651744 | inhibition, % at 24.9 µM | NIH/3T3 viability, CellTiter-Glo ATP luminescence, 90 h | 5,600 compounds, 56% hits;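 active = mean loss of cell viability signal at or above a set limit, and enough replicates individually reaching it; inconclusive = meets only the mean limit or only the replicate share; inactive = meets neither condition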;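 also: 0% = median of neutral control wells and 100% = median of positive control wells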
Active calls of the source: *; ? = inconclusive; · = no result shown; ! = not confirmed by another sample.

SMILES	IDH1 R132H inh	Pf Dd2 growth	GASC1 inh	T cruzi growth-1	T cruzi growth-2	T cruzi growth-3	3T3 cytotox	NIH3T3 tox 2
C[C@@H]1CN([C@H](C)CO)S(=O)(=O)c2ccc(C#Cc3ccccn3)cc2O[C@@H]1CN(C)Cc1ccccc1	-2	-20	-3	101*	73	53	4	99*
O=C(N/N=C/c1ccc(OCCO)cc1)c1ccccn1	0	·	·	·	·	·	·	·
COc1ccc(CN2CC3(CN(C(=O)c4ccccc4)C3)c3c([nH]c4cc(OC)ccc34)[C@@H]2CO)cc1	·	-48	-1	·	·	·	·	·
C[C@H]1CCCCO[C@H](CN(C)C(=O)c2ccncc2)[C@@H](C)CN([C@@H](C)CO)C(=O)c2cc(NC(=O)c3ccccc3)ccc2O1	·	-7	0	100*	51	11	-4	-8
Cn1nnnc1SCC(=O)Nc1cccc(Cl)c1Cl	-1	·	·	·	·	·	·	·
CN1c2ccc(-c3ccccc3)cc2[C@@H]2[C@@H](CCN2C(=O)Cc2cccnc2)[C@@H]1CO	·	0	0	106*	109*	71	2	1
COc1ccc(C#Cc2ccc3c(c2)[C@@H]2[C@@H](CCN2C(=O)c2ccccc2F)[C@H](CO)N3)cc1	·	-33	0	100*	93	19	-15	9
COc1ccc(-c2ccc([C@H]3[C@@H](CO)N4CCCCN(CC5CCOCC5)C[C@@H]34)cc2)cc1	·	0	0	99*	?	27	?	78*
Cc1ccc([N+](=O)[O-])cc1NC(=O)C1CCCN(S(=O)(=O)c2ccc(Cl)cc2)C1 (stereo unspecified)	0	·	·	·	·	·	·	·
O=C(CN1CCOCC1)N1CCCCN2[C@H](C1)[C@@H](c1ccc(C#Cc3ccccc3)cc1)[C@@H]2CO	·	-30	6	112*	107*	83	23	101*
CC(C)NC(=O)Nc1cccc2c1O[C@H](CN(C)Cc1ccc(Oc3ccccc3)cc1)[C@@H](C)CN([C@H](C)CO)C2=O	-2	-32	6	103*	102*	62	-26	103*
CO[C@H]1CN(C)C(=O)c2ccc(NC(=O)C3CC3)cc2OC[C@@H](C)N(C(=O)c2ccccn2)C[C@H]1C	0	19	-2	102*	53	17	9	0
CC(C)C#Cc1ccc([C@H]2[C@@H](C#N)N(C(=O)c3ccccn3)[C@H]2CO)cc1	·	-42	1	?	100*	103*	9	12
C[C@@H]1CN([C@@H](C)CO)S(=O)(=O)c2ccc(-c3ccccc3)cc2O[C@@H]1CN(C)Cc1ccccn1	·	-5	-2	-21	·	·	·	·
O=C(CCCCCC(=O)N/N=C/c1ccc(Br)cc1)NO	1	·	·	·	·	·	·	·
COc1ccc(CN(C)C[C@@H]2Oc3ccc(NS(=O)(=O)c4ccc(C)cc4)cc3CC(=O)N([C@@H](C)CO)C[C@@H]2C)cc1	3	-11	-2	108*	85	13	11	22
c1ccc(-c2nn3c(Cn4cnc5ccccc54)nnc3s2)nc1	0	·	·	·	·	·	·	·
CC(C)C#Cc1ccc([C@@H]2[C@@H](CO)N3CCCCN(C(=O)Nc4ccccc4)C[C@H]23)cc1	·	-29	2	99*	100*	69	39*	105*
OC[C@H]1[C@H](c2ccc(-c3cccc(F)c3)cc2)[C@H]2CN(Cc3cncnc3)CCCCN21	·	-22	1	94*	92	-5	15	105*
CS(=O)(=O)N1[C@H](C#N)[C@H](c2ccc(C#CC3CCCCC3)cc2)[C@@H]1CO	·	-42	0	?	101*	107*	2	42*
C[C@H](CO)N1C[C@H](C)[C@@H](CN(C)C(=O)Nc2cccc3ccccc23)OCCCC[C@H](C)Oc2ccc(NS(=O)(=O)c3ccc(Cl)cc3)cc2C1=O	·	-43	-2	91	·	·	·	·
Cc1nc(-c2ccccc2)sc1-c1nnc(-c2cccc3ccccc23)o1	-1	·	·	·	·	·	·	·

Screens as filed in PubChem BioAssay.
